# Measurements reported in ChEMBL document CHEMBL4033785, “Increased Potency and Selectivity for Group III Metabotropic Glutamate Receptor Agonists Binding at Dual sites” (J Med Chem, 2018).
# Activity calls are given as the source filed them. No cut-off for these calls is given here.
# Columns and labels:
# [1] = target: T1, Metabotropic glutamate receptor 7 (Homo sapiens, UniProt Q14831); assay: Agonist activity at mGlu7 (unknown origin) expressed in HEK293 cells coexpressing chimeric Gq/i protein assessed as increase in intracellular calcium accumulation by Fluo-4 AM dye based fluorescence assay; assay type: functional, cell-based
# Homo sapiens [2] = species on record: Homo sapiens; assay: Selectivity ratio of EC50 for mGlu8 (unknown origin) expressed in HEK293 cells coexpressing chimeric Gq/i protein assessed as [3H]inositol phosphate accumulation to EC50 for mGlu4 (unknown origin) expressed in HEK293 cells coexpressing chimeric Gq/i protein assessed as [3H]inositol phosphate accumulation; assay type: cell-based
# Procedure, shortened: (§1)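 Ratio of mGlu8 EC50 to mGlu4 EC50, both from the same functional assay. Both receptors were co-expressed in HEK293 cells with chimeric G-protein and EAAT3 and read by 3H-IP accumulation or by Fluo-4 Ca2+ release.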
# [3] = target: T2, Metabotropic glutamate receptor 6 (Homo sapiens, UniProt O15303); assay: Agonist activity at mGlu6 (unknown origin) expressed in HEK293 cells coexpressing chimeric Gq/i protein assessed as increase in intracellular calcium accumulation by Fluo-4 AM dye based fluorescence assay; assay type: functional, cell-based
# [4] = target: T3, Metabotropic glutamate receptor 8 (Homo sapiens, UniProt O00222); assay: Agonist activity at mGlu8 (unknown origin) expressed in HEK293 cells coexpressing chimeric Gq/i protein assessed as [3H]inositol phosphate accumulation after 30 mins by scintillation and luminescence counting method; assay type: functional, cell-based
# Procedure, shortened: (§2)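 Receptor transiently co-expressed in HEK293 cells (electroporation) with chimeric G-protein and glutamate transporter EAAT3. Cells labelled overnight with 3H-myoinositol, stimulated with agonist 30 min, lysed 1 h in cold 0.1 M formic acid. 3H-IP isolated on Dowex ion exchange and counted. IP expressed relative to IP plus membrane radioactivity. Points in triplicate; EC50 from Hill-equation fit.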
# [5] = target: T4, Metabotropic glutamate receptor 4 (Homo sapiens, UniProt Q14833); assay: Agonist activity at mGlu4 (unknown origin) expressed in HEK293 cells coexpressing chimeric Gq/i protein assessed as increase in intracellular calcium accumulation by Fluo-4 AM dye based fluorescence assay; assay type: functional, cell-based
# Homo sapiens [6] = species on record: Homo sapiens; assay: Selectivity ratio of EC50 for mGlu8 (unknown origin) expressed in HEK293 cells coexpressing chimeric Gq/i protein assessed as increase in intracellular calcium accumulation to EC50 for mGlu4 (unknown origin) expressed in HEK293 cells coexpressing chimeric Gq/i protein assessed as increase in intracellular calcium accumulation; assay type: cell-based; procedure, shortened: as §1
# [7] = target: T3, Metabotropic glutamate receptor 8; assay: Agonist activity at mGlu8 (unknown origin) expressed in HEK293 cells coexpressing chimeric Gq/i protein assessed as increase in intracellular calcium accumulation by Fluo-4 AM dye based fluorescence assay; assay type: functional, cell-based
# Homo sapiens [8] = species on record: Homo sapiens; assay: Selectivity ratio of EC50 for mGlu8 (unknown origin) expressed in HEK293 cells coexpressing chimeric Gq/i protein assessed as [3H]inositol phosphate accumulation to EC50 for mGlu4 (unknown origin) expressed in HEK293 cells coexpressing chimeric Gq/i protein assessed as increase in intracellular calcium accumulation; assay type: cell-based
# [9] = target: T2, Metabotropic glutamate receptor 6; assay: Agonist activity at mGlu6 (unknown origin) expressed in HEK293 cells coexpressing chimeric Gq/i protein assessed as [3H]inositol phosphate accumulation after 30 mins by scintillation and luminescence counting method; assay type: functional, cell-based; procedure, shortened: as §2
# [10] = target: T1, Metabotropic glutamate receptor 7; assay: Agonist activity at mGlu7 (unknown origin) expressed in HEK293 cells coexpressing chimeric Gq/i protein assessed as [3H]inositol phosphate accumulation after 30 mins by scintillation and luminescence counting method; assay type: functional, cell-based; procedure, shortened: as §2
# [11] = target: T4, Metabotropic glutamate receptor 4; assay: Agonist activity at mGlu4 (unknown origin) expressed in HEK293 cells coexpressing chimeric Gq/i protein assessed as [3H]inositol phosphate accumulation after 30 mins at 100 uM by scintillation and luminescence counting method; assay type: functional, cell-based; procedure, shortened: as §2
# [12] = target: T4, Metabotropic glutamate receptor 4; assay: Agonist activity at mGlu4 (unknown origin) expressed in HEK293 cells coexpressing chimeric Gq/i protein assessed as increase in intracellular calcium accumulation at 300 uM by Fluo-4 AM dye based fluorescence assay; assay type: functional, cell-based
# [13] = target: T3, Metabotropic glutamate receptor 8; assay: Agonist activity at mGlu8 (unknown origin) expressed in HEK293 cells coexpressing chimeric Gq/i protein assessed as increase in intracellular calcium accumulation at 300 uM by Fluo-4 AM dye based fluorescence assay; assay type: functional, cell-based
# [14] = target: T1, Metabotropic glutamate receptor 7; assay: Agonist activity at mGlu7 (unknown origin) expressed in HEK293 cells coexpressing chimeric Gq/i protein assessed as increase in intracellular calcium accumulation at 300 uM by Fluo-4 AM dye based fluorescence assay; assay type: functional, cell-based
# T1 sequence (Q14831 whole entry): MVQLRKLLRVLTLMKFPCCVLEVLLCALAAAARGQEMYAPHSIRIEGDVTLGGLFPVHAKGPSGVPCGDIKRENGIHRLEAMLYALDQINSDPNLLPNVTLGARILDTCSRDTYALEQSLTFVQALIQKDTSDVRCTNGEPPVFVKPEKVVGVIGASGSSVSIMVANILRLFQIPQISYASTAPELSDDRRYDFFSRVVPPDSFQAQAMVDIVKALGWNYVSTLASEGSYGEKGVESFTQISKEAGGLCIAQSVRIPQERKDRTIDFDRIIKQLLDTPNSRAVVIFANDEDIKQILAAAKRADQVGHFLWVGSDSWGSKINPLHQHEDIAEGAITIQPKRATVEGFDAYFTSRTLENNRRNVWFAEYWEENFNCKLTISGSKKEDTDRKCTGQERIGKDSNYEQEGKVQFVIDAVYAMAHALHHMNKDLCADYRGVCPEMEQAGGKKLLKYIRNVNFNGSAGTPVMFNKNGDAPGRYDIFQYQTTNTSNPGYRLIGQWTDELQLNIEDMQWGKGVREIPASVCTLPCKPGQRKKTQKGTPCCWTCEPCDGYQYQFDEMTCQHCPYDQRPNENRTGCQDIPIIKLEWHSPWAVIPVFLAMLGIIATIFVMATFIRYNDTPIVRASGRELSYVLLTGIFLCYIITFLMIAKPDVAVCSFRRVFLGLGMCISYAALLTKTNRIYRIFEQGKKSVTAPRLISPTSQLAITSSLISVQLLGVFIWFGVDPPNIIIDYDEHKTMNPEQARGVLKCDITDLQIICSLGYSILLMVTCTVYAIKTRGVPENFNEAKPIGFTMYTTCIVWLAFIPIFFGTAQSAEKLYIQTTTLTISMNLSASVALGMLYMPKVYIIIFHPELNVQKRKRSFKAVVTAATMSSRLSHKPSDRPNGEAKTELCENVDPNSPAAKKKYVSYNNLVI
# T4 sequence (Q14833 whole entry): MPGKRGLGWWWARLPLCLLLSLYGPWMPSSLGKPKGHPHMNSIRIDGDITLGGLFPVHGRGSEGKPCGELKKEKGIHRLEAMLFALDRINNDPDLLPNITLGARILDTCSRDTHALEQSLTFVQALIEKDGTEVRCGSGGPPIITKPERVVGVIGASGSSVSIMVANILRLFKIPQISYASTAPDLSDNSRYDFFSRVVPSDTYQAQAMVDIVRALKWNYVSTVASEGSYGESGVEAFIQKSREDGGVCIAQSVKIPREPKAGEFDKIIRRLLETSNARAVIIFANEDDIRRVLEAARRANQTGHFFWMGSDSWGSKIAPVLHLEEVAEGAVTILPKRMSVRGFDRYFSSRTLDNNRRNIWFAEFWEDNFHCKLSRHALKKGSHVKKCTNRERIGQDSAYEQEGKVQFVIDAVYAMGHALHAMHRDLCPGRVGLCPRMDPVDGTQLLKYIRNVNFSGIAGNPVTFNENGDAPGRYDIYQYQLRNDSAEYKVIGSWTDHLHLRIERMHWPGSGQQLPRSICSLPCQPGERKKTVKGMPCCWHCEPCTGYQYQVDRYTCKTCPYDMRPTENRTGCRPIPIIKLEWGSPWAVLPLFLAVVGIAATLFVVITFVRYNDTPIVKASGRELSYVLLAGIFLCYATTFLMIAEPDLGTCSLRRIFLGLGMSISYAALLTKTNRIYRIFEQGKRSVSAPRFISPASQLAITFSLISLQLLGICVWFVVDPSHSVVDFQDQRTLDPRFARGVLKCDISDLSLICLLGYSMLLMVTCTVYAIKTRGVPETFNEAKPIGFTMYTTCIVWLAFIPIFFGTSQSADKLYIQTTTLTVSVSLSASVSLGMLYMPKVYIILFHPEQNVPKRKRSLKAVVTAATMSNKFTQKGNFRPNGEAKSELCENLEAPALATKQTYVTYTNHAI
# T2 sequence (O15303 whole entry): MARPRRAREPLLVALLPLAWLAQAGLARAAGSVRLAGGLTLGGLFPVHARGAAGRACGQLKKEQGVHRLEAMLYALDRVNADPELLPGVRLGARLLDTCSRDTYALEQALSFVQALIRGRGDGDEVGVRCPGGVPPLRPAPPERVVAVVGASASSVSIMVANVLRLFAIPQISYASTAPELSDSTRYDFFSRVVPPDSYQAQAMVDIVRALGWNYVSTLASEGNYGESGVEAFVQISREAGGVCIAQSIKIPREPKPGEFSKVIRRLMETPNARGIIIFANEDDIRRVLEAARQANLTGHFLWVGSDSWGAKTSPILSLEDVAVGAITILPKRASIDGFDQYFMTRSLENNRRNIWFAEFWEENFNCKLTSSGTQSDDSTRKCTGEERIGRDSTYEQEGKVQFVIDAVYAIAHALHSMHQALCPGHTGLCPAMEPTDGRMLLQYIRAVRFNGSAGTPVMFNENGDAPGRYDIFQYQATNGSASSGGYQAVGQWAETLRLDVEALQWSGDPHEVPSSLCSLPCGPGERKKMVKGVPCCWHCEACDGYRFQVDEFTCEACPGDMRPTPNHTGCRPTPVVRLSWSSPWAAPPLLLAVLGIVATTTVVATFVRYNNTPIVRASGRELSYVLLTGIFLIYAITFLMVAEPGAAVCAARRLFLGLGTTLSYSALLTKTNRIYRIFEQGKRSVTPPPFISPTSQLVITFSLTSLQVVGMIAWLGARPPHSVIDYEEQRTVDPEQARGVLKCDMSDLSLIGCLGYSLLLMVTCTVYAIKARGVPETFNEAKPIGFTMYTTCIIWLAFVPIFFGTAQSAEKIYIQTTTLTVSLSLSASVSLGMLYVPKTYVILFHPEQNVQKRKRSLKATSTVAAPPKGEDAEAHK
# T3 sequence (O00222 whole entry): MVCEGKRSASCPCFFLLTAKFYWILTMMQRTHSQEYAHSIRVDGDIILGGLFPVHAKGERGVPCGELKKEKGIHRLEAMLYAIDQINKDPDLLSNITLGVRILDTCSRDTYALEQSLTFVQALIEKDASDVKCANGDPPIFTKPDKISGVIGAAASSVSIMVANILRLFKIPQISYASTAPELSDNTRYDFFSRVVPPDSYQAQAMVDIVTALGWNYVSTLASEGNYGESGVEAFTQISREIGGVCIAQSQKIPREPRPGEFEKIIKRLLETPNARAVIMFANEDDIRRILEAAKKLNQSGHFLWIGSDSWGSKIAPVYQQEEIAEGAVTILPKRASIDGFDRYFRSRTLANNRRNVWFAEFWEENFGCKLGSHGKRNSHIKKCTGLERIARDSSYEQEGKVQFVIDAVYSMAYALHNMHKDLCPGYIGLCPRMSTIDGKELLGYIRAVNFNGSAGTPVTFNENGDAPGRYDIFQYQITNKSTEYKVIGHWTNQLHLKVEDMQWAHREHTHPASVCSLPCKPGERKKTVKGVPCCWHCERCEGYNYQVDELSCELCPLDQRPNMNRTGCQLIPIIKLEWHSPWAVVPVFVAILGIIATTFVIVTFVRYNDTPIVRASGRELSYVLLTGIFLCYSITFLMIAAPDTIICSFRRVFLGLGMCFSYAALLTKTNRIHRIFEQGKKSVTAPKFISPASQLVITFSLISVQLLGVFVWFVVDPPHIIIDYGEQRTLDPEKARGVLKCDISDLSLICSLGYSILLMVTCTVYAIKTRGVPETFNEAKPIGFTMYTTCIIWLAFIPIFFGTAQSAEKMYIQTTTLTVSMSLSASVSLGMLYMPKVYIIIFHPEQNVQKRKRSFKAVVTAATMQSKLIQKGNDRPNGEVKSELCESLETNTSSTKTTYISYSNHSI
Structure (SMILES),EC50 [1],Ratio EC50 (Homo sapiens [2]),EC50 [3],EC50 [4],EC50 [5],Ratio EC50 (Homo sapiens [6]),EC50 [7],also measured
N[C@@H](CCP(=O)(O)C(O)c1cc(O)c(O)c([N+](=O)[O-])c1)C(=O)O (stereo not given in full),> 100 µM,1.1,26 µM,5.4 µM,4.3 µM,7.6,32.8 µM,
N[C@@H](CCP(=O)(O)C(O)c1ccc([N+](=O)[O-])c(C(F)(F)F)c1)C(=O)O (stereo not given in full),> 100 µM,2.4,2.9 µM,0.98 µM,,,,
N[C@@H](CCP(=O)(O)C(O)c1c(F)c(F)c(F)c(F)c1F)C(=O)O (stereo not given in full),> 100 µM,3.7,30 µM,18.5 µM,5.6 µM,1.4,7.6 µM,
N[C@@H](CCP(=O)(O)C(O)c1ccc([N+](=O)[O-])cc1)C(=O)O (stereo not given in full),> 100 µM,1.4,4.6 µM,0.53 µM,0.64 µM,0.8,0.49 µM,
N[C@@H](CCP(=O)(O)C(O)c1cccnc1)C(=O)O (stereo not given in full),,,,36 µM,30 µM,,,Ratio EC50 (Homo sapiens [8]): 1.2
N[C@@H](CCP(=O)(O)C(O)c1ccc(N2CCOCC2)c([N+](=O)[O-])c1)C(=O)O (stereo not given in full),> 100 µM,,> 100 µM,> 100 µM,,,,
N[C@@H](CCP(=O)(O)C(O)c1cccc(C(=O)O)c1)C(=O)O (stereo not given in full),,5.8,,125 µM,,,,EC50 [9]: > 100 µM
N[C@@H](CCP(=O)(O)CCC(=O)O)C(=O)O,89 µM,1.2,6.7 µM,7.8 µM,5.94 µM,1.1,6.5 µM,EC50 [9]: 31 µM
N[C@@H](CCP(=O)(O)C(O)c1ccc(C(=O)O)cc1)C(=O)O (stereo not given in full),,18,,141 µM,,,,EC50 [10]: 169 µM; EC50 [9]: 31 µM
N[C@@H](CCP(=O)(O)C(O)c1ccccc1C(=O)O)C(=O)O (stereo not given in full),,,,,,,,Activity [11]: inactive
N[C@@H](CCP(=O)(O)Cc1cccc([N+](=O)[O-])c1)C(=O)O,> 100 µM,5.4,3.2 µM,,,2.5,,
COc1cc(C(O)P(=O)(O)CCC[C@H](N)C(=O)O)cc([N+](=O)[O-])c1O (stereo not given in full),,,,,,,,Activity [12]: inactive; Activity [13]: inactive
N[C@@H](CCP(=O)(O)C(O)c1ccc([N+](=O)[O-])o1)C(=O)O (stereo not given in full),,2.2,,0.3 µM,,,,EC50 [10]: 1970 µM; EC50 [9]: 6.1 µM
N[C@@H](CCP(=O)(O)C(O)c1ccc(Cl)c([N+](=O)[O-])c1)C(=O)O (stereo not given in full),> 100 µM,1.2,18 µM,2.5 µM,4.7 µM,1,4.9 µM,
COc1ccc([C@@H](O)P(=O)(O)CC[C@H](N)C(=O)O)cc1[N+](=O)[O-],> 100 µM,,4.5 µM,,2 µM,1.2,2.5 µM,
N[C@@H](CCCP(=O)(O)C(O)c1ccc(OCC(=O)O)cc1)C(=O)O (stereo not given in full),,,,,,,,Activity [12]: inactive; Activity [13]: inactive
N[C@@H](CCP(=O)(O)[C@@H](O)c1cc(F)c(O)c([N+](=O)[O-])c1)C(=O)O,53.8 µM,,10.2 µM,,9.77 µM,1.8,17.1 µM,
Nc1ncc(C(O)P(=O)(O)CC[C@H](N)C(=O)O)s1 (stereo not given in full),,,> 100 µM,,15 µM,1.9,28 µM,Activity [14]: inactive
N[C@@H](CCP(=O)(O)C(O)c1ccc([N+](=O)[O-])s1)C(=O)O (stereo not given in full),> 100 µM,3.9,4.2 µM,1.9 µM,,,,
N[C@@]1(C(=O)O)C[C@H](C(=O)O)[C@H](C(=O)O)C1,,3,,5.1 µM,,,,EC50 [10]: 280 µM; EC50 [9]: 11 µM
COc1ccc([C@H](O)P(=O)(O)CC[C@H](N)C(=O)O)cc1[N+](=O)[O-],> 100 µM,,3.9 µM,,1.7 µM,1.3,2.2 µM,
N[C@@H](CCP(=O)(O)Cc1ccc(O)c([N+](=O)[O-])c1)C(=O)O,> 100 µM,,> 100 µM,,24 µM,11,277 µM,
N[C@@H](CCP(=O)(O)[C@H](O)c1cc(F)c(O)c([N+](=O)[O-])c1)C(=O)O,39 µM,,0.76 µM,,2.42 µM,14,34.3 µM,
N[C@@H](CCP(=O)(O)C(O)c1ccc(C(F)(F)F)c([N+](=O)[O-])c1)C(=O)O (stereo not given in full),> 100 µM,,11.9 µM,,0.44 µM,3.5,1.54 µM,EC50 [9]: 5.7 µM
N[C@H](C(=O)O)c1ccc(C(=O)O)c(C(=O)O)c1,30 to 100 µM,0.012,3.2 to 6.2 µM,0.023 µM,3.2 µM,0.014,0.044 µM,
N[C@@H](CCP(=O)(O)O)C(=O)O,249 µM,2.5,1 µM,,,2.2,,EC50 [10]: 337 µM; EC50 [9]: 2.4 µM
COc1cc(C(N)P(=O)(O)CC[C@H](N)C(=O)O)cc([N+](=O)[O-])c1O (stereo not given in full),,,> 100 µM,,11.6 µM,3,,Activity [14]: inactive
N[C@@H](CCP(=O)(O)C(O)c1ccc(F)c([N+](=O)[O-])c1)C(=O)O (stereo not given in full),> 100 µM,2.1,4 µM,1.3 µM,0.44 µM,1.5,0.66 µM,EC50 [9]: 25 µM
